Bioassay records (PubChem)
Compounds with a hit are over-represented: about 1.9% of the library has one in this group of screens.
MBD2 inh – inhibitors of human MBD2 binding to methylated oligonucleotide; Q9UBB5; TR-FRET; inhibition, % at 4.4 µM; 370,000 compounds, 0.31% hits; in the data active = inhibition above about 13%
Target sequence (Q9UBB5 whole entry, looked up): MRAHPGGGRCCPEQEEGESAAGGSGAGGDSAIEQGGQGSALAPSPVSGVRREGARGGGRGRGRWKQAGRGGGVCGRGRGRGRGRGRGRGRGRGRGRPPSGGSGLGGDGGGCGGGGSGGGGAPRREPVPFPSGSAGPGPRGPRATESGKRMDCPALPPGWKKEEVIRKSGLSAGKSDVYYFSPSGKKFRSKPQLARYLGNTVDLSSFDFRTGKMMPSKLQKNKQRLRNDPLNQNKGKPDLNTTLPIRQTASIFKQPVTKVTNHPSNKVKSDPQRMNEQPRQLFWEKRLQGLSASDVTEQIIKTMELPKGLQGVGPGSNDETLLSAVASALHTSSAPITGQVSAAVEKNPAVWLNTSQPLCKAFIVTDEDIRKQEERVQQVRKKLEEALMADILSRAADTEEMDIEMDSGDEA
DDE Tn6 FP inh – inhibitors of Tn6 peptide binding to human fibrin DD(E). Fibrin DD(E) TRITC-Tn6 fluorescence polarization displacement. inhibition, % at 8.3 µM. 370,000 compounds, 0.21% hits;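 active = inhibition above a per-campaign cutoff: mean of compounds within control limits plus 3 SD, cut at about 15% in these data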;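 note: 0% = median of all compound wells on the plate and 100% = blocking peptide control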
TDP2 inh – blocks human TDP2 phosphodiesterase activity; O95551; recombinant TDP2, T5PNP hydrolysis, p-nitrophenol absorbance 415 nm; inhibition, % at 12.8 µM; 370,000 compounds, 0.34% hits;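 active = inhibition above the mean of all tested compounds plus 3 SD, set per campaign, cut at about 25% in these data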;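 note: 0% = DMSO with enzyme and 100% = buffer with substrate but no TDP2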
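Material: recombinant human TDP2; quantity: TDP2 enzyme at 120 nM final; medium: Tris-HCl pH 7.5 with MgCl2; compound: single concentration, 12.8 µM nominal, with 1% DMSO; incubation: 2 h enzyme incubation at 37 °C; signal: epi absorbance; measure: percent inhibition; benchmarks: high control without enzyme, low control DMSO plus TDP2; repeats: singlicate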
DDE Tn7 FP inh – inhibitors of Tn7 peptide binding to human fibrin DD(E); P02675; FP displacement of FITC-Tn7 peptide from fibrin DD(E); 0% = median of compound wells per plate; inhibition, % at 8.3 µM; 370,000 compounds, 0.13% hits; AID 720508;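 active = inhibition above the mean of compounds falling within the control limits plus 3 SD of them, cut at about 14% in these data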;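 note: 0% = plate median of compound wells and 100% = 10 µM Aha-Tn7 peptide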
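Also added: labelled Tn7 tracer, 0.1 µM; Assay system: human fibrin DD(E) protein; Amount: 2 µM fibrin DD(E); Schedule: 10 min compound pre-incubation, 3 h probe incubation at room temperature; Repeats: one replicate per compound; Read-out basis: percent inhibition; Measured by: fluorescence polarization of the labelled Tn7 tracer.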
LEDGF integ inh – blocks HIV-1 LEDGF/p75-dependent DNA integration. 370,000 compounds, 0.64% hits. inhibition, % at 3.7 µM. TR-FRET IN-LEDGF/p75 DNA integration, Eu/Cy5;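 active = inhibition above the screen-wide mean plus 3 SD, cut at about 13% in these data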;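 note: signal is the Cy5 over europium emission ratio at 671 and 618 nm; 0% = plate median of compound wells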
UHRF1 MBD2 ctr – human UHRF1 methylated DNA binding inhibitors; Q96T88; UHRF1 binding to methylated oligo, TR-FRET; inhibition, % at 4.4 µM; 370,000 compounds, 0.75% hits; in the data active = inhibition above about 21%;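 note: UHRF1 SRA domain binding a hemimethylated CpG hairpin DNA probe; 0% = median of test compound wells and 100% = reference inhibitor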
IN multimer act – counter-screen for LEDGF/p75 integration inhibitors: HIV-1 integrase multimerization activators. AID 1053131. shares compounds with LEDGF integ inh. activation, % at 7.7 µM. TR-FRET HIV-1 integrase multimerization, biochemical. 2,000 compounds, 17% hits; in the data active = activation above about 8.9%
TR-FRET interf – optically interferes with TR-FRET readout in LEDGF counter-screen | shares compounds with LEDGF integ inh | TR-FRET optical interference counterscreen, HIV-1 IN multimerization | inhibition, % at 7.7 µM | 2,000 tested, under 10 active;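 active = inhibition above the mean over all tested compounds plus 3 SD, which no compound reached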;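 note: 0% = integrase with antibodies and DMSO and 100% = antibodies without integrase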
IN-LEDGF confirm – confirmation of HIV-1 LEDGF/p75-dependent integration inhibitors | shares compounds with LEDGF integ inh | 2,000 compounds, 36% hits | TR-FRET LEDGF/p75-dependent HIV-1 integration, biochemical | inhibition, % at 3.7 µM; in the data active = inhibition above about 14%
An asterisk follows results filed as active; nt = no result given.

SMILES | MBD2 inh | DDE Tn6 FP inh | TDP2 inh | DDE Tn7 FP inh | LEDGF integ inh | UHRF1 MBD2 ctr | IN multimer act | TR-FRET interf | IN-LEDGF confirm
O=c1oc2ccccc2c(Nc2cccc(O)c2)c1[N+](=O)[O-] | -10 | 3 | 8 | 3 | 5 | -3 | nt | nt | nt
Oc1cc(O)cc(C=Cc2ccc(O)c(O)c2)c1 | 2 | -12 | -11 | -7 | 51* | 7 | 43* | -217 | 42*
O=C(Cn1cc(COc2c(F)c(F)c(Br)c(F)c2F)nn1)c1ccc(O)cc1 | -2 | -1 | -7 | -3 | -3 | 4 | nt | nt | nt
CCCCn1c(N)c(N(CCOC)C(=O)c2ccc(N3CCCC3)c([N+](=O)[O-])c2)c(=O)[nH]c1=O | -7 | -1 | -4 | 6 | 27* | -7 | 0 | -2 | 2
O=C(NCCc1ccccc1F)c1[nH]c(C(F)(F)F)nc1-c1ccccc1 | 2 | -2 | -5 | -2 | 3 | -2 | nt | nt | nt
C=CCn1c(SCC(N)=O)nnc1-c1ccc(C)cc1 | -2 | 6 | -8 | -1 | -2 | -1 | nt | nt | nt
COc1cccc(C(=O)N[C@H](C(=O)N2CCC[C@H]2C(=O)NCCc2ccccc2Cl)C2CCCCC2)c1 | -3 | 2 | -4 | 1 | 2 | -1 | nt | nt | nt
O=[N+]([O-])c1ccccc1NC(=S)N/N=C/c1ccc(O)c(O)c1 | -3 | 1 | -22 | -4 | 46* | 10 | 11* | -57 | 71*
CCNc1nc(-c2cc(C)n(Cc3ccco3)c2C)cs1 | -1 | 0 | 6 | 1 | 8 | -3 | nt | nt | nt
CCOC(=O)C1=NS(=O)(=O)NC(C)=C1 | -6 | 1 | -1 | -4 | 16* | 0 | 0 | -1 | -1
CCCCC[C@@H](C)N1C[C@H](COCc2ccccc2)Oc2cc(N3CC[C@H](N(C)C)C3)ccc2S1(=O)=O | -3 | 1 | -10 | 7 | 16* | 0 | 0 | -2 | -2
O=C1Nc2ccc(S(=O)(=O)N3CCCC3C(=O)O)c3cccc1c23 (centres undefined) | -5 | -2 | -1 | 0 | 14* | 1 | -2 | 10 | -6
Nc1cc(=O)[nH]c(SCC(=O)Nc2cccc([N+](=O)[O-])c2)n1 | 2 | -4 | 7 | 6 | 56* | 1 | 1 | -7 | 1
O=C(NN1C(=O)/C(=C/c2ccc(O)c(O)c2)SC1=S)c1ccccc1 | -1 | -6 | -4 | -4 | 30* | -3 | 12* | -42 | 54*
Nn1c(SCC(=O)Nc2ccccc2-c2ccccc2)nnc1-c1cc(-c2ccc(Cl)cc2)n[nH]1 | 3 | 6 | -10 | -8 | -2 | -1 | nt | nt | nt
Cc1nnc(-c2ccc(Oc3ccc(Br)cc3)c([N+](=O)[O-])c2)o1 | 5 | -8 | -3 | 4 | 16* | 0 | 0 | 2 | -7
CSCCC(NC(=O)OCc1ccccc1)C(=O)NC(Cc1c[nH]c2ccccc12)C(=O)O (centres undefined) | 8 | 0 | -2 | 4 | -1 | 3 | nt | nt | nt
C=Cc1ccc(N=Cc2c(O)ccc3ccccc23)cc1 | -10 | -8 | -19 | 4 | 8 | -3 | nt | nt | nt
C[C@@H]1C=C(C(=O)NCc2ccccc2)O[C@H](OCc2ccc(CO)cc2)C1 | 9 | -3 | 23 | 1 | 16* | 22* | 0 | 2 | 1
Cc1ccc(CN2C(=O)C(CC(C)C)Nc3ncnc(N4CCN(c5ccccn5)CC4)c32)cc1 (centres undefined) | -7 | 6 | -8 | 1 | 91* | -5 | 0 | -2 | 0
Cc1ccc(C(=O)NC(=S)Nc2ccc(N3CCOCC3)cc2)cc1C | 0 | -2 | -17 | -12 | 1 | 2 | nt | nt | nt
C=CCNc1nc(C(=O)OCC(=O)c2ccc(C)c([N+](=O)[O-])c2)cs1 | -5 | -2 | -9 | -7 | 1 | -1 | nt | nt | nt
CCOc1ccc(N(CC(=O)NC2CCCC2)S(=O)(=O)c2c(C)[nH]c(=O)[nH]c2=O)cc1 | -2 | 6 | -7 | -3 | 51* | 2 | 1 | -2 | -9
CCN(CC)c1ccc(N=Cc2ccc(N(CC)CC)cc2O)cc1 | -7 | -5 | 8 | -2 | 15* | -2 | 6 | -22 | -6
O=C1COc2ccc(C(=O)c3ccccc3)cc2CN1 | -6 | 9 | -7 | 0 | 50* | -3 | -2 | 11 | 1
SMILES | MBD2 inh | DDE Tn6 FP inh | TDP2 inh | DDE Tn7 FP inh | LEDGF integ inh | UHRF1 MBD2 ctr | IN multimer act | TR-FRET interf | IN-LEDGF confirm
COc1cc(C(=O)O)c2c(c1C)OC(=O)c1c(C)cc(O)c(C=O)c1O2 | 1 | 1 | 6 | 5 | 17* | 4 | 0 | 2 | 38*
C#CCNC(=O)c1cc2cccnc2nc1N | -1 | 4 | 4 | 3 | -1 | 6 | nt | nt | nt
COc1ccc(S[C@]2(C(=O)N(C)C)CC(=O)N(C(=O)/C=C/c3ccccc3)[C@@H]2c2ccc(OC)cc2)cc1 | 2 | -9 | 4 | -2 | 6 | -2 | nt | nt | nt
CCCCCCC(=O)NC1CCCCN(Cc2ccccc2C)C1=O (centres undefined) | -8 | 1 | -13 | 9 | 5 | -2 | nt | nt | nt
CC(NS(=O)(=O)c1ccc(Br)cc1F)[C@H](O)c1ccccc1 (some centres undefined) | 4 | 5 | 5 | 3 | 15* | -2 | 2 | -8 | -3
COc1cc(C2C3=C(COC3=O)Oc3cc4c(cc32)OCO4)cc(OC)c1O (centres undefined) | -1 | -1 | 1 | 3 | 23* | 1 | 0 | 2 | -3
Cc1c(C(=O)Nc2cccc(Cl)c2)c2ccccn2c1CCc1ccncc1 | 0 | -2 | 1 | -5 | 0 | -1 | nt | nt | nt
O=c1/c(=C/c2ccco2)sc2n1CN(c1ccccc1)CN=2 | -7 | -2 | -1 | 2 | 17* | -2 | 2 | -8 | 4
COC(=O)[C@]12C[C@H](CC(=O)NCc3cccc4ccccc34)C(=O)N(Cc3ccccc3)C1=C[C@H](C1CCCC1)O[C@@H]2C | 1 | 5 | 1 | -6 | -3 | 0 | nt | nt | nt
COc1ccc2nc(NCCNC(=S)NCCCN3CCOCC3)c(C#N)cc2c1 | -5 | -3 | -9 | 0 | 35* | 0 | 1 | -4 | -7
COC(=O)C1=C(N)N(c2ccc(F)cc2)C2=C(C(=O)CCC2)C1c1ccc2c(c1)OCO2 (centres undefined) | -2 | -3 | 0 | -5 | 18* | 4 | 0 | 0 | -10
COC(=O)c1ccc2nc(-c3ccc(C)cc3)c(Cc3ccsc3)n2c1 | -2 | 0 | 1 | -10 | 4 | 20 | nt | nt | nt
